Reference: ChEMBL document CHEMBL2417428, “Cytotoxic psammaplysin analogues from a Suberea sp. marine sponge and the role of the spirooxepinisoxazoline in their activity” (2013)

Experiments:
Assay type in all cases: functional
NCI-H23 = test: Cytotoxicity against human NCI-H23 cells after 48 hrs by sulforhodamine B assay; details: NCI-H23, 48 h
How it was run: (§1)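 Cells seeded in 96-well plates with test compounds or doxorubicin control and incubated 48 h. Fixed with 50% trichloroacetic acid, stained with 0.4% sulforhodamine B in 1% acetic acid, and washed with 1% acetic acid. Bound dye was extracted with 10 mM Tris base (pH 10.5) and absorbance read at 540 nm for growth inhibition.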

NUGC-3 = test: Cytotoxicity against human NUGC3 cells after 48 hrs by sulforhodamine B assay; details: NUGC-3, 48 h; how it was run: as §1
MDA-MB-231 = test: Cytotoxicity against human MDA-MB-231 cells after 48 hrs by sulforhodamine B assay; details: MDA-MB-231, 48 h; how it was run: as §1
ACHN = test: Cytotoxicity against human ACHN cells after 48 hrs by sulforhodamine B assay; how it was run: as §1
PC-3 = test: Cytotoxicity against human PC3 cells after 48 hrs by sulforhodamine B assay; details: PC-3, 48 h; how it was run: as §1
HCT-15 = test: Cytotoxicity against human HCT15 cells after 48 hrs by sulforhodamine B assay; details: HCT-15, 48 h; how it was run: as §1

| Structure (SMILES) | GI50 (NCI-H23) [µM] | GI50 (NUGC-3) [µM] | GI50 (MDA-MB-231) [µM] | GI50 (ACHN) [µM] | GI50 (PC-3) [µM] | GI50 (HCT-15) [µM] |
| --- | --- | --- | --- | --- | --- | --- |
| N#CC(=O)NCCCOc1c(Br)cc(C(O)CN)cc1Br (configuration not stated) | > 70 | > 70 | > 70 | > 70 | > 70 | > 70 |
| COC1=C(Br)C[C@@]2(OC=C1Br)ON=C(C(=O)NCCCOc1c(Br)cc(CCNC=C3C(=O)C=CC3=O)cc1Br)[C@H]2O | 7 | 4 | 3.9 | 10.3 | 3.7 | 7.4 |
| COC1=C(Br)C[C@@]2(OC=C1Br)ON=C(C(=O)NCCCOc1c(Br)cc(C(O)CNC(=O)CCCCCCCCCCCC(C)C)cc1Br)[C@H]2O (some centres not stated) | 27 | 26 | 21 | 27 | 25 | 24 |
| COC1=C(Br)C[C@]2(OC=C1Br)ON=C(C(=O)NCCCOc1c(Br)cc(CCN/C=C3/C(=O)CC(Cl)C3=O)cc1Br)[C@@H]2O (mixture of isomers) | 6.4 | 3.5 | 1.2 | 3.3 | 2.3 | 3.3 |
| COC1=C(Br)C[C@]2(OC=C1Br)ON=C(C(=O)NCCCOc1c(Br)cc(C(O)CN/C=C3/C(=O)CC(Cl)C3=O)cc1Br)[C@@H]2O (mixture of isomers) [19-HYDROXYPSAMMAPLYSINE X] | 3.5 | 4 | 0.8 | 2.5 | 2.1 | 3.5 |
| COC1=C(Br)C[C@@]2(OC=C1Br)ON=C(C(=O)NCCCOc1c(Br)cc(C(O)CN)cc1Br)[C@H]2O (relative stereo) | 3.7 | 2.5 | 0.53 | 1.6 | 2.7 | 4 |
| COC1=C(Br)C[C@@]2(OC=C1Br)ON=C(C(=O)NCCCOc1c(Br)cc(CCN)cc1Br)[C@H]2O (relative stereo) | 12.4 | 3.8 | 4.3 | 5.1 | 6.9 | 3.9 |
| COC1=C(Br)C[C@@]2(OC=C1Br)ON=C(C(=O)NCCCOc1c(Br)cc(C(O)CNC=C3C(=O)C=CC3=O)cc1Br)[C@H]2O (some centres not stated) [19-HYDROXYPSAMMAPLYSINE E] | 3.6 | 2.3 | 0.51 | 2.3 | 1.4 | 3.8 |
| N#CC(=O)NCCCOc1c(Br)cc(CCN)cc1Br [CERATINAMINE] | > 70 | > 70 | > 70 | > 70 | > 70 | > 70 |
| COc1cccc2c1C(=O)c1c(O)c3c(c(O)c1C2=O)C[C@@](O)(C(=O)CO)C[C@@H]3O[C@H]1C[C@H](N)[C@H](O)[C@H](C)O1 [DOXORUBICIN] | 1.9 | 0.51 | 1.8 | 2 | 0.52 | 1.4 |
| NCCCOc1c(Br)cc(C(O)CN)cc1Br (configuration not stated) [HYDROXYMOLOKA'IAMINE] | > 70 | > 70 | > 70 | > 70 | > 70 | > 70 |
| NCCCOc1c(Br)cc(CCN)cc1Br [MOLOKA'IAMINE] | > 70 | > 70 | > 70 | > 70 | > 70 | > 70 |
